APJ antagonist – antagonists of human APJ apelin receptor | actives 0.32% (n = 330,000) | inhibition, % at 20 µM | CHO-K1 APJ beta-arrestin complementation, luminescence;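 active means inhibition above about 40% at 20 µM, limit read from the data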;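 further: cells challenged with 10 nM apelin-13 agonist together with compound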
CCR6 antagonist – blocks CCL20-driven beta-arrestin recruitment at human CCR6; actives 0.49% (n = 340,000); CHO-K1 CCR6 PathHunter beta-arrestin, luminescence, CCL20-stimulated; P51684; inhibition, % at 20 µM; AID 493098;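 active means compounds whose inhibition of the agonist-driven luminescence signal at 20 µM reaches about 50%, limit read from the data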;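 further: cells stimulated with CCL20 at 14 nM final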
CXCR6 inh – inhibitors of human CXCR6 receptor; inhibition, % at 20 µM; CHO-K1 PathHunter CXCR6 beta-arrestin, luminescence; actives 0.36% (n = 360,000); in the data active means inhibition above about 34%, passing the limit was not always enough;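 further: antagonist mode with CXCL16 agonist at 10 nM final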
Target sequence (O00574 whole entry, looked up): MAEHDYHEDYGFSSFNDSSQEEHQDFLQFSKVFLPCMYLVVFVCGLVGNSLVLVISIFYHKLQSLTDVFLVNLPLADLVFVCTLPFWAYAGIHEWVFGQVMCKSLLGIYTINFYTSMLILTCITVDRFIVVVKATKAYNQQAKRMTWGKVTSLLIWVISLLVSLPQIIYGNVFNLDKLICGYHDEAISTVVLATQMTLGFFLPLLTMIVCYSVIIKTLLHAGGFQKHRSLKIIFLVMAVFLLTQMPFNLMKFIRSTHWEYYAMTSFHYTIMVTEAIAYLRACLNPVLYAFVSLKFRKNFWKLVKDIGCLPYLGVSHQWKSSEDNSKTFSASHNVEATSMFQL
EBI2 block – EBI2 (human) antagonism; EBI2 beta-arrestin recruitment, luminescence, 7a,25-OHC stimulated; inhibition, % at 5 µM; actives 0.81% (n = 360,000); P32249; AID 651636; in the data active means inhibition above about 38%;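 further: enzyme fragment complementation signal reports receptor beta-arrestin coupling in cells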
Target sequence (P32249 whole entry, looked up, the tested form may be a part): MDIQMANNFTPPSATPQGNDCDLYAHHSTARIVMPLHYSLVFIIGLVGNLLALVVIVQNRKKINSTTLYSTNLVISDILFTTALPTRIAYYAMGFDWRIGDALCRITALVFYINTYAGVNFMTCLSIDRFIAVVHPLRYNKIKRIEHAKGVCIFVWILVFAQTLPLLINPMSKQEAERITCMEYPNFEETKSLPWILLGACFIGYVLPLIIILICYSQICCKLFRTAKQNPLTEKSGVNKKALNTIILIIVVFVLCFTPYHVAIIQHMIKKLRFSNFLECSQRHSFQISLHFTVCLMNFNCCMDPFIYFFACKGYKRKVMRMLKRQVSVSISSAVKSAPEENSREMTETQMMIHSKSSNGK
APJ agonist – APJ receptor agonism. P35414. CHO-K1 APJ PathHunter beta-arrestin, luminescence; 0% DMSO wells, 100% apelin. activation, % at 20 µM. actives 0.11% (n = 330,000);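 active means activation more than six SD over the plate average, tested at 20 µM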
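Assay system: engineered CHO-K1 APJ arrestin reporter cells; Amount: 1000 CHO-K1 reporter cells seeded per well; Dosing: one dose, 20 µM compound, 1% DMSO; Times: compound stimulation 90 min at 25 °C, detection 60 min; Measured by: luminescent beta-gal fragment complementation, chemiluminescent substrate; Read-out: APJ–arrestin association signal; Controls: DMSO vs Apelin-13 10 nM.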
EBI2 conf – confirmation of human EBI2 receptor antagonists; shares compounds with EBI2 block; EBI2 beta-arrestin luminescence, 7a,25-OHC antagonism; inhibition, % at 5 µM; actives 29% (n = 2,400); AID 651997;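 active means inhibition of at least 50%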
EBI2 ag – counter-screen for EBI2 antagonists: EBI2 agonist activity | shares compounds with EBI2 block | EBI2-expressing cells, agonist mode, luminescence, 60 min; 0% vehicle, 100% 7α,25-dihydroxycholesterol control | activation, % at 5 µM | 2,400 tested, under 10 active | AID 652000;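 active means activation of at least 50%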
bGal counter – beta-galactosidase inhibition counter-screen. inhibition, % at 5 µM. shares compounds with EBI2 block. purified beta-galactosidase, luminescent Galacton Star, 15 min. actives 1% (n = 2,400). AID 652176;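 active means replicate-average signal at least 3 plate SD below neutral wells, shown as high inhibition, flagging enzyme-inhibiting false positives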;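 further: higher means stronger loss of beta-gal luminescence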
Hits are given with their value; . = inactive; / = no result given; ! = a repeat was not active. Most compounds without a hit are left out; they make up all but 1.5% or so of the library.

SMILES | APJ antagonist | CCR6 antagonist | CXCR6 inh | EBI2 block | APJ agonist | EBI2 conf | EBI2 ag | bGal counter
COc1ccccc1/C=C/C(=O)N1CCN(S(=O)(=O)c2cc(C)ccc2C)CC1 | . | . | . | 85.3 | . | 76.0 | . | .
COC(=O)C1CCN(c2nc3ccccc3nc2C(C#N)C(=O)NCCc2ccccc2)CC1 (stereo unspecified) | . | . | . | 67.0 | . | . | . | .
Cc1ccccc1CN1CCN(C(=O)[C@H]2O[C@@H](n3cnc4c(N)ncnc43)[C@H](O)[C@@H]2O)CC1 | / | / | . | . | / | / | / | /
N#Cc1ccc(OCC(O)CN2CCN(c3ncc(C(F)(F)F)cc3Cl)CC2)cc1 (stereo unspecified) | . | . | . | 48 | . | . | . | .
CCOC(=O)N=Nc1c(O)n(CC(=O)OC)c2ccccc12 | . | . | . | . | . | / | / | /
Cc1cc(Cl)n2c(nc3ccccc32)c1C#N | / | . | . | . | / | / | / | /
COc1ccc(/C=C/c2c(-c3ccc(OC)cc3)sc3ccc(N4CCOCC4)cc23)cc1 | . | . | . | 50 | . | . | . | .
COc1ccc(CCNC(=S)N2CCN(S(=O)(=O)c3ccc(C)cc3)CC2)cc1 | . | . | . | 51.6 | . | . | . | .
Cc1ccc(-c2nnc3n2CCCCC3)cc1 | . | . | . | . | . | / | / | /
O=C(Nc1cccc(F)c1)C1CCN(C(=O)c2ccc(Br)cc2)CC1 | . | . | . | 45.5 | . | . | . | .
COC(=O)c1cc(=O)n(CCc2ccc(OC)cc2)c(=Nc2ccc(F)c(Cl)c2)s1 | . | . | . | 66.1 | . | . | . | .
COc1ccc2[nH]c(C(=O)N3CCN(Cc4ccccc4)CC3)cc2c1OC | . | . | . | 52 | . | . | . | .
CC(C)Cn1c(N2CCN(CC(=O)Nc3ccc(Cl)cc3)CC2)nc2ccccc21 | . | . | . | 74.3 | . | . | . | .
COc1ccc(N(CC(=O)Nc2cc(C)ccc2C)S(=O)(=O)c2c(C)noc2C)cc1 | . | . | . | . | . | / | / | /
Cc1cc(C)c(OCC(=O)N2CC=C(c3ccccc3)CC2)c(C)c1 | . | . | . | 60.4 | . | 70.9 | . | .
O=C(Nc1cccc(-n2cnnn2)c1)c1ccc(C(F)(F)F)cc1 | . | . | . | . | . | / | / | /
O=C(/C=C/c1ccccc1O)c1ccco1 | . | . | . | . | . | / | / | /
CC(C)(C)S(=O)N1Cc2cc(C(=O)NCc3ccc4c(c3)OCO4)nc(-c3cccc(-c4ccccc4)c3)c2[C@@H]1CCO (stereo partly specified) | / | / | . | 45.5 | / | . | . | .
CNC(=S)N1N=C(c2ccc(C)cc2)CC1c1ccc(Cl)cc1 (stereo unspecified) | . | . | . | 73 | . | 62 | . | .
COc1ccc(NC(=O)CCn2c(=S)[nH]c3ccccc3c2=O)cc1Cl | / | / | . | . | / | / | / | /
N#Cc1ccc(OCC(O)CN2CCN(C(c3ccccc3)c3ccccc3)CC2)cc1 (stereo unspecified) | . | . | . | 89 | . | 59 | . | .
COc1ccc(Cc2c(-c3ccc(Cl)cc3)nc3cc(C)c(Br)c(C)n23)c(C)c1 | / | / | . | . | / | / | / | /
COc1ccccc1C(=O)Nc1ccnn1C1CCN(C/C=C/c2ccc(F)cc2)CC1 | . | . | . | . | . | / | / | /
Cc1cccc(C)c1-n1nnnc1C(c1ccnc2ccccc12)N(C)Cc1ccc(Cl)c(Cl)c1 (stereo unspecified) | / | / | . | . | / | / | / | /
Cc1ccc(NC(=O)CCNS(=O)(=O)c2ccc3c(c2)CCC(=O)N3)cc1 | . | . | . | . | . | / | / | /
SMILES | APJ antagonist | CCR6 antagonist | CXCR6 inh | EBI2 block | APJ agonist | EBI2 conf | EBI2 ag | bGal counter
CN(C)c1ccnc2sc3c(SCc4ccc(Cl)cc4)ncnc3c12 | . | . | . | 54 | . | . | . | .
O=C(Nc1ccc2c(c1)OCCO2)C(CCc1ccccc1)N1CCN(c2ccc(F)cc2)CC1 (stereo unspecified) | / | / | . | . | / | / | / | /
CCOC(=O)C1CCN(C(=O)/C=C/c2ccccc2)CC1 | . | . | . | 65 | . | 51 | . | .
O=C(NCC(c1ccco1)N1CCc2ccccc2C1)c1ccccc1 (stereo unspecified) | . | . | . | . | . | / | / | /
CCOc1ccc(N2CC(=O)SC2=S)cc1 | . | . | . | . | . | / | / | /
CCCOc1ccc(/C=C2\SC(=S)N(CC3CCCO3)C2=O)cc1 (stereo unspecified) | . | . | . | . | . | / | / | /
CC(C)OCCCNC(=O)c1c(N)n(/N=C/c2ccccn2)c2nc3ccccc3nc12 | . | . | . | 48 | . | . | . | .
CC1CCCCN1C(=O)c1ccc(C(=O)Nc2ccc(F)cc2)cc1 (stereo unspecified) | . | . | . | 51.5 | . | . | . | .
CCCc1nc2ccc(NC(=O)c3cccs3)cc2c(=O)n1Cc1ccc(Cl)cc1 | . | . | . | 43 | . | . | . | .
CCOc1ccc(NC(=S)N(CCc2ccncc2)C(C)C)cc1 | . | . | . | 51.6 | . | . | . | .
COc1cc(SC)ccc1C(=O)N1CCN(S(=O)(=O)/C=C/c2ccccc2)CC1 | . | . | . | 65.0 | . | . | . | .
CCc1ccc(NC(=O)CS(=O)CC(=O)Nc2ccc(N3CCOCC3)cc2)cc1 (stereo unspecified) | . | . | . | . | . | / | / | /
Cc1ccc(C)c(S(=O)(=O)N2CCN(C(=O)CCC(=O)c3cc(C)sc3C)CC2)c1 | . | . | . | 78.2 | . | 50.8 | . | .
Cc1ccc(C(=O)c2cnc3cc4c(cc3c2S(=O)(=O)c2ccccc2)OCCO4)cc1 | . | . | . | . | . | / | / | /
CCOC(=O)c1c(-c2ccc(OC)cc2)cn2ccccc12 | . | . | . | . | . | / | / | /
CCCN(CC(=O)Nc1ccccc1C)C(=O)C1CC(=O)N(c2ccc(CC)cc2)C1 (stereo unspecified) | . | . | . | . | . | / | / | /
Cc1[nH]c2ccccc2c1/C=N/NS(=O)(=O)c1ccccc1 | . | . | . | . | . | / | / | /
O=C(CNC(=O)C12CC3CC(CC(C3)C1)C2)NCc1ccccc1 | . | . | . | . | . | / | / | /
COC(=O)/C=C1\C(=O)N(c2nc3ccccc3s2)C(=S)N1c1ccc(F)cc1 | . | . | . | 89 | . | 90 | . | .
Cc1ccc(SC2=C(Sc3ccc(C)cc3)C(=O)c3ccccc3C2=O)cc1 | . | . | . | . | . | / | / | /
Cc1ccc(CNCCCn2cnc(C(=O)Nc3ccc(C)c(C)c3)n2)o1 | / | . | . | . | / | / | / | /
COc1ccc(CNC(=O)C[C@H]2C[C@H](C(=O)N3CCCCC3)[C@@]3(C)c4[nH]c5ccc(Cl)cc5c4CCN3C2=O)cc1OC | / | . | . | . | / | / | / | /
OC(CC1CC12c1ccccc1-c1ncccc12)(c1ccccc1)c1ccccc1 (stereo unspecified) | . | . | . | 47.1 | . | . | . | .
CCCNC(=O)c1cc(C2CCCCN2C(=O)OCC(C)C)on1 (stereo unspecified) | / | / | . | . | / | / | / | /
COc1ccc(S(=O)(=O)N2CCN(CC(O)COc3ccc(C#N)cc3)CC2)cc1OC (stereo unspecified) | . | . | . | . | . | / | / | /

Bioassay records (PubChem)
